From ChEMBL document CHEMBL3739417, “Synthesis and biological evaluation of novel 4,5-disubstituted 2H-1,2,3-triazoles as cis-constrained analogues of combretastatin A-4” (2015) come the findings set out here.

A short description of assay [1]: Cell cycle arrest in rat 9LSF cells assessed as accumulation at G2/M phase at 50 nM after 24 hrs by propidium iodide based flow cytometry. The assay is classed as functional. An outline of the steps:
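9LSF rat gliosarcoma cells were exposed to 50 nM compound for 24 h alongside untreated controls. Cells were then trypsinized, counted, rinsed in PBS and fixed in ice-cold 70% EtOH/PBS at 10⁶ cells/mL, then held at 4°C. For analysis, 10⁶ cells were pelleted, rinsed three times in PBS and resuspended in 1 mL PBS with 1 µL PI (12.5 mg/mL stock in DMSO). The G2/M fraction was read by flow cytometry.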

Assay [2] in a line: Inhibition of colony formation in rat 9LSF cells after 24 hrs by crystal violet staining. To be noted: read-out: LD50 (the source's name). The format is functional. An outline of the steps:
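9LSF rat gliosarcoma cells exposed for 24 hours at 1 nM, 3 nM, 10 nM, 30 nM, 100 nM, 1 μM or 10 μM. Then trypsinized, counted, seeded in triplicate and incubated at 37°C until colonies exceeded 50 cells. Flasks with fewer than 50,000 cells got 50,000 lethally irradiated A549 feeder cells first. Colonies fixed, crystal violet-stained and counted. LD50 from four-parameter logistic fit, mean ± SEM of 3 independent experiments.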

Calls of active or inactive are those of the source. The calls are words filed in the database; no cut-off is given here.

As for `COc1ccc(-c2n[nH]nc2-c2cc(OC)c(OC)c(OC)c2)cc1O`, the outcome in assay [1] was Active. In addition, in assay [2], the CC50 came out at 7.5 nM.
